Tests used:
Saccharomyces cerevisiae [1] = experiment: Inhibition of yeast Hsp70 ATPase assessed as ATP hydrolysis relative to control
Outline: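 Purified yeast Hsp70 (Ssa1p) was pre-bound to ATP and run as a single-turnover assay, so that only the hydrolysis step is measured. Compound (300 µM) or DMSO was added at 0 s, and that time was set to zero. Results from multiple experiments were averaged, kinetics were fitted, and the value is the fold change in hydrolysis versus DMSO.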

Saccharomyces cerevisiae [2] = experiment: Inhibition of SV40 T antigen-stimulated Hsp70 ATPase in yeast assessed as ATP hydrolysis relative to control
Outline: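 Yeast Ssa1p was pre-bound to ATP and run as a single-turnover assay with purified SV40 TAg (0.4 µM). Compound (300 µM) or DMSO was added at 60 s, and that time was set to zero. Runs were averaged over multiple experiments, kinetics were fitted, and the value is the fold change in TAg-stimulated ATP hydrolysis versus DMSO.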

SK-BR-3 = experiment: Antiproliferative activity against human SK-BR3 cells after 96 hrs by MTS assay; type: functional; details: SK-BR-3, 96 h
Outline: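 Cells were kept in exponential growth in DMEM with 10% FBS, 1% penicillin and 1% glutamine, seeded at 4,000 per well and grown 48 h, with a time-zero plate counted. They were then exposed for 72 h to DMSO (1 v/v) or a concentration range in quadruplicate. Cell number was read by MTS/N-methylphenazine methylsulfate absorbance at 490 minus 630 nm. GI50 is relative to DMSO over the 72 h or 96 h period, and values above 50 µM are given as >50.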

| Fold change (Saccharomyces cerevisiae [1]) | Fold change (Saccharomyces cerevisiae [2]) | GI50 (SK-BR-3) | Structure (SMILES) |
| --- | --- | --- | --- |
| 19.1 | 2.1 | > 50 µM | CCCCCCN(C(=O)CCCCCN1C(=O)NC(c2ccc(-c3ccccc3)cc2)C(C(=O)OCc2ccccc2)=C1C)C(C(=O)NCCCC)c1ccc(O)c(C(=O)OC)c1 (centres undefined) |
| -1.1 | 1.1 | > 50 µM | CC1=C(C(=O)OCc2ccccc2)C(c2cccc([N+](=O)[O-])c2)NC(=O)N1CCCCCC(=O)O (centres undefined) |
| 9.9 | 6 | > 50 µM | CCCCCCN(C(=O)CCCCCN1C(=O)NC(c2ccc(-c3ccccc3)cc2)C(C(=O)OCc2ccccc2)=C1C)C(C(=O)NCCCC)c1ccc(-c2ccccc2)cc1 (centres undefined) |
| 1.1 | 1.2 | 48 µM | CCCCCCN(C(=O)CCCCCN1C(=O)NC(c2ccc(-c3ccccc3)cc2)C(C(=O)OCc2ccccc2)=C1C)C(C(=O)NCCCC)c1ccc(OCC(=O)OC)cc1 (centres undefined) |
| 2.6 | -1.2 | > 50 µM | COC(=O)CCCCCN1C(=O)NC(c2ccc(-c3ccccc3)cc2)C(C(=O)OCc2ccccc2)=C1C (centres undefined) |
| 1 | -5 | > 50 µM | CC1=C(C(=O)OCc2ccccc2)C(c2ccccc2-c2ccccc2)NC(=O)N1CCCCCC(=O)O (centres undefined) |
| 1.1 | -3.5 | > 50 µM | CC1=C(C(=O)OCc2ccccc2)C(c2ccc(-c3ccccc3)cc2)NC(=O)N1CCCCCC(=O)O (centres undefined) |
| 3.7 | -2 | > 50 µM | CCCCCCN(C(=O)CCCCCN1C(=O)NC(c2ccc(-c3ccccc3)cc2)C(C(=O)OCc2ccccc2)=C1C)C(C(=O)NCCCC)c1cccc(C(=O)OC)c1 (centres undefined) |
| 1 | -4.8 | > 50 µM | CCCCCCN(C(=O)CCCCCN1C(=O)NC(c2ccc(C(F)(F)F)cc2)C(C(=O)OCc2ccccc2)=C1C)C(C(=O)NCCCC)c1ccc(OCC(=O)OC)c(C(=O)OC)c1 (centres undefined) |
| 1.3 | -1.6 | > 50 µM | CC1=C(C(=O)OCc2ccccc2)C(c2ccc(Cl)cc2)NC(=O)N1CCCCCC(=O)O (centres undefined) |
| 6.1 | -1.2 | 39 µM | CCCCNC(=O)C(c1ccc(OCC(=O)OC)c(C(=O)OC)c1)N(CCC1=CCCCC1)C(=O)CCCCCN1C(=O)NC(c2ccc(-c3ccccc3)cc2)C(C(=O)OCc2ccccc2)=C1C (centres undefined) |
| 1.1 | -1.5 | 6 µM | CCCCCCN(C(=O)CCCCCN1C(=O)NC(c2cccc([N+](=O)[O-])c2)C(C(=O)OCc2ccccc2)=C1C)C(C(=O)NCCCC)c1ccc(OCC(=O)OC)c(C(=O)OC)c1 (centres undefined) |
| 1.2 | -2.1 | 6.3 µM | CCCCCCN(C(=O)CCCCCN1C(=O)NC(C2CCCCC2)C(C(=O)OCc2ccccc2)=C1C)C(C(=O)NCCCC)c1ccc(OCC(=O)OC)c(C(=O)OC)c1 (centres undefined) |
| 1 | -1.1 | 7.1 µM | CCCCNC(=O)C(c1ccc(OCC(=O)OC)c(C(=O)OC)c1)N(Cc1ccccn1)C(=O)CCCCCN1C(=O)NC(c2ccc(-c3ccccc3)cc2)C(C(=O)OCc2ccccc2)=C1C (centres undefined) |
| 1.3 | -5.1 | 16 µM | CCCCCCN(C(=O)CCCCCN1C(=O)NC(c2ccc(Cl)cc2)C(C(=O)OCc2ccccc2)=C1C)C(C(=O)NCCCC)c1ccc(OCC(=O)OC)c(C(=O)OC)c1 (centres undefined) |
| 10.3 | -1.3 | > 50 µM | CCCCNC(=O)C(c1ccc(OCC(=O)OC)c(C(=O)OC)c1)N(CCc1c[nH]c2ccccc12)C(=O)CCCCCN1C(=O)NC(c2ccc(-c3ccccc3)cc2)C(C(=O)OCc2ccccc2)=C1C (centres undefined) |
| 1.9 | 1 | > 50 µM | COC(=O)CCCCCN1C(=O)NC(C2CC2)C(C(=O)OCc2ccccc2)=C1C (centres undefined) |
| 2.3 | -5 | > 50 µM | CCCCNC(=O)C(c1ccc(-c2ccccc2)cc1)N(CCN1CCOCC1)C(=O)CCCCCN1C(=O)NC(c2ccc([N+](=O)[O-])cc2)C(C(=O)OCc2ccccc2)=C1C (centres undefined) |
| 1.1 | 1 | > 50 µM | CC1=C(C(=O)OCc2ccccc2)C(C2CC2)NC(=O)N1CCCCCC(=O)O (centres undefined) |
| 2.3 | -1.7 | > 50 µM | COC(=O)CCCCCN1C(=O)NC(c2ccccc2)C(C(=O)OCc2ccccc2)=C1C (centres undefined) |
| 1.6 | 1 | > 50 µM | CCCCCCN(C(=O)CCCCCN1C(=O)NC(c2ccc(-c3ccccc3)cc2)C(C(=O)OCc2ccccc2)=C1C)C(C)C(=O)NCCCC (centres undefined) |

| Fold change (Saccharomyces cerevisiae [1]) | Fold change (Saccharomyces cerevisiae [2]) | GI50 (SK-BR-3) | Structure (SMILES) |
| --- | --- | --- | --- |
| 1.2 | -5.2 | 29 µM | CCCCCCN(C(=O)CCCCCN1C(=O)NC(c2ccc(C(C)(C)C)cc2)C(C(=O)OCc2ccccc2)=C1C)C(C(=O)NCCCC)c1ccc(OCC(=O)OC)c(C(=O)OC)c1 (centres undefined) |
| 1 | -3.5 | > 50 µM | CC1=C(C(=O)OCc2ccccc2)C(c2ccc(C(C)(C)C)cc2)NC(=O)N1CCCCCC(=O)O (centres undefined) |
| 1 | 1.5 | > 50 µM | CC1=C(C(=O)OCc2ccccc2)C(C2CCCCC2)NC(=O)N1CCCCCC(=O)O (centres undefined) |
| 11.8 | 9.2 | > 50 µM | CCCCCCN(C(=O)CCCCCN1C(=O)NC(c2ccc(-c3ccccc3)cc2)C(C(=O)OCc2ccccc2)=C1C)C(C(=O)NCCCC)c1ccc(O)cc1 (centres undefined) |
| 1.2 | 1.1 | > 50 µM | CC1=C(C(=O)OCc2ccccc2)C(c2ccc(C(F)(F)F)cc2)NC(=O)N1CCCCCC(=O)O (centres undefined) |
| 4.2 | 5.5 | > 50 µM | CCCCCCN(C(=O)CCCCCN1C(=O)NC(c2ccc(-c3ccccc3)cc2)C(C(=O)OCc2ccccc2)=C1C)C(C(=O)NCCCC)c1ccccn1 (centres undefined) |
| 1.2 | 1.1 | > 50 µM | CC1=C(C(=O)OCc2ccccc2)C(c2ccc([N+](=O)[O-])cc2)NC(=O)N1CCCCCC(=O)O (centres undefined) |
| 1.1 | -2.4 | > 50 µM | CC1=C(C(=O)OCc2ccccc2)C(c2ccc(C3CCCCC3)cc2)NC(=O)N1CCCCCC(=O)O (centres undefined) |
| 1.1 | -2.2 | > 50 µM | CCCCCCN(C(=O)CCCCCN1C(=O)NC(c2ccc(-c3ccccc3)cc2)C(C(=O)OCc2ccccc2)=C1C)C(C(=O)NCCCC)c1ccc(OCC(=O)O)c(C(=O)O)c1 (centres undefined) |
| -1.1 | -4 | 17 µM | CCCCCCN(C(=O)CCCCCN1C(=O)NC(c2ccccc2-c2ccccc2)C(C(=O)OCc2ccccc2)=C1C)C(C(=O)NCCCC)c1ccc(OCC(=O)OC)c(C(=O)OC)c1 (centres undefined) |
| 1.5 | -1.9 | 14 µM | CCCCNC(=O)C(c1ccc(OCC(=O)OC)c(C(=O)OC)c1)N(Cc1ccccc1)C(=O)CCCCCN1C(=O)NC(c2ccc(-c3ccccc3)cc2)C(C(=O)OCc2ccccc2)=C1C (centres undefined) |
| -1.1 | -1.4 | > 50 µM | CC1=C(C(=O)OCc2ccccc2)C(c2ccc3ccccc3c2)NC(=O)N1CCCCCC(=O)O (centres undefined) |
|  |  | 6.1 µM | CC(=O)O[C@H]1C(=O)[C@@]2(C)[C@H]([C@H](OC(=O)c3ccccc3)[C@]3(O)C[C@H](OC(=O)[C@H](O)[C@@H](NC(=O)c4ccccc4)c4ccccc4)C(C)=C1C3(C)C)[C@]1(OC(C)=O)CO[C@@H]1C[C@@H]2O [PACLITAXEL] |
| 3.2 | 1.1 | > 50 µM | CCCCCCN(C(=O)CCCCCN1C(=O)NC(c2ccc(-c3ccccc3)cc2)C(C(=O)OCc2ccccc2)=C1C)C(C(=O)NCCCC)c1ccccc1 (centres undefined) |
| 1.5 | -1.1 | > 50 µM | CC1=C(C(=O)OCc2ccccc2)C(c2ccccc2)NC(=O)N1CCCCCC(=O)O (centres undefined) |
| 12.3 | 1.3 | 32 µM | CCCCNC(=O)C(c1ccc(OCC(=O)OC)c(C(=O)OC)c1)N(CCc1ccccc1)C(=O)CCCCCN1C(=O)NC(c2ccc(-c3ccccc3)cc2)C(C(=O)OCc2ccccc2)=C1C (centres undefined) |
| 2.2 | -1.6 | 42 µM | CCCCCCN(C(=O)CCCCCN1C(=O)NC(c2ccc(C3CCCCC3)cc2)C(C(=O)OCc2ccccc2)=C1C)C(C(=O)NCCCC)c1ccc(OCC(=O)OC)c(C(=O)OC)c1 (centres undefined) |
| 1 | -1.1 | 10 µM | CCCCCCN(C(=O)CCCCCN1C(=O)NC(c2ccc3ccccc3c2)C(C(=O)OCc2ccccc2)=C1C)C(C(=O)NCCCC)c1ccc(OCC(=O)OC)c(C(=O)OC)c1 (centres undefined) |
| 3.2 | 1.1 | > 50 µM | CCCCCCN(C(=O)CCCCCN1C(=O)NC(c2ccc(-c3ccccc3)cc2)C(C(=O)OCc2ccccc2)=C1C)C(C(=O)NCCCC)C1CCCCC1 (centres undefined) |
| -1.1 | -1.1 | 7.5 µM | CCCCNC(=O)C(c1ccc(OCC(=O)OC)c(C(=O)OC)c1)N(CCc1ccccn1)C(=O)CCCCCN1C(=O)NC(c2ccc(-c3ccccc3)cc2)C(C(=O)OCc2ccccc2)=C1C (centres undefined) |
| 1 | -1.1 | 6.9 µM | CCCCCCN(C(=O)CCCCCN1C(=O)NC(c2ccc([N+](=O)[O-])cc2)C(C(=O)OCc2ccccc2)=C1C)C(C(=O)NCCCC)c1ccc(OCC(=O)OC)c(C(=O)OC)c1 (centres undefined) |

— ChEMBL document CHEMBL1143913, “Pyrimidinone-peptoid hybrid molecules with distinct effects on molecular chaperone function and cell proliferation” (Bioorg Med Chem, 2008)
